Test [1] concerns the target T1, Coagulation factor VII (Homo sapiens) (UniProt P08709).
T1 sequence (whole entry): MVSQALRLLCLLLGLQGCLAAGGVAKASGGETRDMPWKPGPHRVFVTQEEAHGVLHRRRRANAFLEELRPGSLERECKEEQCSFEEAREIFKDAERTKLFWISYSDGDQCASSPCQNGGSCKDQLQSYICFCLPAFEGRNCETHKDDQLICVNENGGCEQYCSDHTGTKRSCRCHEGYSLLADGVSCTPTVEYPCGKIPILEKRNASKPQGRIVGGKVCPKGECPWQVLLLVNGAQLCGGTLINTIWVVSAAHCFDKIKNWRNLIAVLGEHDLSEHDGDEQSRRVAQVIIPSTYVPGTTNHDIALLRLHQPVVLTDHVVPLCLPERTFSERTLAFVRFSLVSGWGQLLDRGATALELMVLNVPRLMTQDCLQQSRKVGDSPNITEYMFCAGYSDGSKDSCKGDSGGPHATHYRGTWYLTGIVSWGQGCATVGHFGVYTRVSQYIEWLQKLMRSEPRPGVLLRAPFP
Nature of the test: Inhibition of FVIIa (unknown origin) at 500 uM by chromogenic substrate hydrolysis assay.

Test [2] is filed under the species Homo sapiens. The test is described as follows: Inhibition of human FXIa heparin-binding site of A3 domain harboring K252A,K253A,K255A mutant and heparin-binding site of catalytic domain harboring K529A,R530A,R532A,K535A,K539A mutant using S-2366 as chromogenic substrate preincubated with enzyme for 10 mins followed by substrate addition by spectrophotometric analysis relative to control. Summed up: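 Recombinant hFXIa alanine mutants tested in 50 mM Tris-HCl pH 7.4, 150 mM NaCl, 0.1% PEG8000, 0.02% Tween80. Inhibitor and enzyme incubated 10 min at 37 °C, then S-2366 (345 μM final) added and residual activity read. IC50 and maximal inhibition efficacy (ΔY) obtained by nonlinear dose-response regression.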

Test [3] concerns the target Chymotrypsinogen A (Bos taurus) (UniProt P00766). The test is described as follows: Inhibition of bovine alpha-chymotrypsin at 500 uM by chromogenic substrate hydrolysis assay.
The target in test [4] is Coagulation factor X (Homo sapiens) (UniProt P00742). The test is described as follows: Inhibition of human FXa using methoxycarbonyl-D-cyclohexylglycyl-Gly-Arg-p-nitroanilide as substrate at 500 uM by chromogenic substrate hydrolysis assay.
Sequence of Coagulation factor X (Homo sapiens) (P00742 41-179 limits assumed): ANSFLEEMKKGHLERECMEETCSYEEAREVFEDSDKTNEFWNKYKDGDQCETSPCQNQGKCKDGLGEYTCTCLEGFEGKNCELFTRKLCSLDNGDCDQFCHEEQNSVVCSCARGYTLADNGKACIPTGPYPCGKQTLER
Sequence of Coagulation factor X (Homo sapiens) (P00742 235-488 limits assumed): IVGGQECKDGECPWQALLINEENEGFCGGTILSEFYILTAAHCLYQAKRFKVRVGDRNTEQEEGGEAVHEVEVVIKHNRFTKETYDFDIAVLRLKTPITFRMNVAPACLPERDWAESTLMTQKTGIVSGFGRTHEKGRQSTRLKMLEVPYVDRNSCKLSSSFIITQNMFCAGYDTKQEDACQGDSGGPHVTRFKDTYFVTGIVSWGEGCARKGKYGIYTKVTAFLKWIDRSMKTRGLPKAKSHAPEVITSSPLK
Test [5] has as its target Plasma kallikrein (Homo sapiens) (UniProt P03952). Nature of the test: Inhibition of Kallikrein in human plasma at 500 uM by chromogenic substrate hydrolysis assay. The format is cell-free.
Test [6] concerns the target Coagulation factor IX (Homo sapiens) (UniProt P00740). The test is described as follows: Inhibition of human FIXa at 500 uM by chromogenic substrate hydrolysis assay.
For test [7], the species on record is Bos taurus. The test is described as follows: Inhibition of bovine trypsin using S-2222 as chromogenic substrate at 500 uM by chromogenic substrate hydrolysis assay.
For test [8], the target named is Prothrombin (Homo sapiens) (UniProt P00734). Nature of the test: Inhibition of human thrombin at 500 uM by chromogenic substrate hydrolysis assay.
The species named for test [9] is Homo sapiens. Nature of the test: Selectivity for inhibition of human FXIa over Kallikrein in human plasma. Format: cell-free.
For test [10], the species on record is Homo sapiens. Nature of the test: Selectivity for inhibition of human FXIa over human thrombin.
The target of test [11] is Coagulation factor X (Homo sapiens) (UniProt P00742). Nature of the test: Inhibition of human FXa using methoxycarbonyl-D-cyclohexylglycyl-Gly-Arg-p-nitroanilide as substrate at >200 uM by chromogenic substrate hydrolysis assay.
For test [12], the species on record is Homo sapiens. The test is described as follows: Selectivity for inhibition of human FXIa over human FIXa.
The target of test [13] is T2, Coagulation factor XI (Homo sapiens, UniProt P03951). Nature of the test: Inhibition of human FXIa using S-2366 as chromogenic substrate preincubated with enzyme for 10 mins followed by substrate addition by spectrophotometric analysis relative to control. Set-up: concentration or dose not given beside the values. In short, it runs like this: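 hFXIa (0.765 nM final) preincubated with inhibitor or reference solution for 10 min at 37 °C in pH 7.4 buffer (50 mM Tris-HCl, 150 mM NaCl, 0.1% PEG8000, 0.02% Tween80). S-2366 (345 μM final) then added, and residual activity read on a microplate reader.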
T2 sequence (P03951 19-387 limits assumed): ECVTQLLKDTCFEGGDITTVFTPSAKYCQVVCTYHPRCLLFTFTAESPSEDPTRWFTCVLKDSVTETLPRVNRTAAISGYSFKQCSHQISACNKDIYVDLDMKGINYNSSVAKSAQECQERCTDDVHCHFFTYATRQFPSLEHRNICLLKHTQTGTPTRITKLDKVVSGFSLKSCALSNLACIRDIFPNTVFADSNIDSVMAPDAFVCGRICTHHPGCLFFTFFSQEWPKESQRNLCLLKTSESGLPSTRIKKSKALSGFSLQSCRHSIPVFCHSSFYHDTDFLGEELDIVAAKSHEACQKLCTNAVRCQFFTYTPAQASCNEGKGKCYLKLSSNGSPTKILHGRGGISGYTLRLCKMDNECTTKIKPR
T2 sequence (P03951 388-625 limits assumed): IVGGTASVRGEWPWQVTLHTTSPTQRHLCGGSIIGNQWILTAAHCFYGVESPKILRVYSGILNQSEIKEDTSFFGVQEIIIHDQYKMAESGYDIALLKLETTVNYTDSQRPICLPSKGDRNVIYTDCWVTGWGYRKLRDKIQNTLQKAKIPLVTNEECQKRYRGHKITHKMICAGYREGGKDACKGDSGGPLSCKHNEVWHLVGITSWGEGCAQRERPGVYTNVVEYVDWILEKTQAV

Test [14] is filed under the species Homo sapiens. Nature of the test: Selectivity for inhibition of human FXIa over human FXa.
Test [15] in a line: Selectivity for inhibition of human FXIa over bovine trypsin.
Test [16] is described as follows: Selectivity for inhibition of human FXIa over bovine alpha-chymotrypsin.
The species entered for test [17] is Bos taurus. The test is described as follows: Inhibition of bovine trypsin using S-2222 as chromogenic substrate at >200 uM by chromogenic substrate hydrolysis assay.
The species entered for test [18] is Homo sapiens. Nature of the test: Selectivity for inhibition of human FXIa over FVIIa (unknown origin).
The target in test [19] is T2, Coagulation factor XI. Nature of the test: Inhibition of human FXIa using S-2366 as chromogenic substrate preincubated with enzyme for 10 mins followed by substrate addition by spectrophotometric analysis.
For test [20], the target named is T2, Coagulation factor XI. The test is described as follows: Binding affinity to active site dansylated human DEGR-FXIa assessed as hyperbolic interaction by measuring change in fluorescence intensity by fluorescence based analysis. In short, it runs like this:
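Titration of sulfated QAOs into 250 nM active-site dansylated hFXIa–DEGR in 50 mM Tris-HCl pH 7.4, 150 mM NaCl, 0.1% PEG8000, 37 °C. Emission monitored at 547 nm (excitation 345 nm). ΔFMAX, Hill coefficient n and KD obtained by nonlinear regression, using either the Hill equation or a standard hyperbolic equation. Error ±1 SE.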

Test [21] concerns the target T2, Coagulation factor XI. The test is described as follows: Binding affinity to active site dansylated human DEGR-FXIa assessed as change in fluorescence intensity by fluorescence based analysis.
The target in test [22] is T2, Coagulation factor XI. The test is described as follows: Binding affinity to active site dansylated human DEGR-FXIa assessed as maximal change in fluorescence intensity by fluorescence based analysis. Summed up: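 Dansyl fluorescence titration: aliquots of sulfated QAO added to 250 nM hFXIa–DEGR in 50 mM Tris-HCl pH 7.4, 150 mM NaCl, 0.1% PEG8000 at 37 °C. Emission read at 547 nm with excitation at 345 nm. ΔFMAX, Hill coefficient and KD come from nonlinear regression fits, using the Hill equation or a standard hyperbolic equation. Error is ±1 SE.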

The source made the active and inactive calls. The calls are words filed in the database; no cut-off is given here.

Experimental findings from ChEMBL document CHEMBL5244263, “Studies on fragment-based design of allosteric inhibitors of human factor XIa” (Bioorg Med Chem, 2020) are described below.

Sequence of Coagulation factor IX (Homo sapiens) (P00740 47-191 limits assumed): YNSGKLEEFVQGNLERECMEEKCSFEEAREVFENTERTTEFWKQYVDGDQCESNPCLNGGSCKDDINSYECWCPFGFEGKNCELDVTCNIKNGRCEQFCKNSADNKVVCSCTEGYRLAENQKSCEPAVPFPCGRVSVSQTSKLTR
Sequence of Coagulation factor IX (Homo sapiens) (P00740 227-461 limits assumed): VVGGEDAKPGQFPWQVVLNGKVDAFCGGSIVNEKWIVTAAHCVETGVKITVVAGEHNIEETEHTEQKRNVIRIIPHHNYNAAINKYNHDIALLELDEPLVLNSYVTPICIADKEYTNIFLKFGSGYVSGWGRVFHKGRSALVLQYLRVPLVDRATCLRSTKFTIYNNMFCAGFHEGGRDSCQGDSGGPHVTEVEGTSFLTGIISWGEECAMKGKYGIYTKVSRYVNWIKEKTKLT
Sequence of Plasma kallikrein (Homo sapiens) (P03952 20-390 limits assumed): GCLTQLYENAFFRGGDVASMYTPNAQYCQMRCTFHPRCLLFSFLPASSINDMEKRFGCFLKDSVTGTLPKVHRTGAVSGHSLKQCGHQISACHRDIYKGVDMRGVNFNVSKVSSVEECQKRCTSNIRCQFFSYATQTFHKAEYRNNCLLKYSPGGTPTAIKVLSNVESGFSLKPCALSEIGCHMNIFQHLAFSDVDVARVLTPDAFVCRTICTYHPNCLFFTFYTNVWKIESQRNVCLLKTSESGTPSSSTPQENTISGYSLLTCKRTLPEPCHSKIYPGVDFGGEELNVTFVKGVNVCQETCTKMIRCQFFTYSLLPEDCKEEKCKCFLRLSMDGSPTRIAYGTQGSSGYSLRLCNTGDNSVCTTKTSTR
Sequence of Plasma kallikrein (Homo sapiens) (P03952 391-638 limits assumed): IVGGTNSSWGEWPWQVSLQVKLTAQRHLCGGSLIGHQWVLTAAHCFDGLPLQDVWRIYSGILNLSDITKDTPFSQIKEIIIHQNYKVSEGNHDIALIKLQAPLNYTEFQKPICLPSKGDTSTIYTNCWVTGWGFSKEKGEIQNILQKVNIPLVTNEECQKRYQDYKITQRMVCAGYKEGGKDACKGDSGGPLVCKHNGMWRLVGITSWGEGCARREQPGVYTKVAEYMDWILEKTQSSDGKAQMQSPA

As a reminder, the inhibition is the relative decrease from the control value, in per cent. Turning to `O=c1c2ccccc2nc(-c2ccc(OS(=O)(=O)O)cc2)n1CCCCCCCCCn1c(-c2ccc(OS(=O)(=O)O)cc2)nc2ccccc2c1=O`, the inhibition entry (in test [1]; in test [3]; in [4]; in test [5]; in [6]; in the test listed under Bos taurus [7]) was “inactive” throughout. Moreover, the inhibition result in test [8] was “inactive”. In addition, the inhibition in the test filed under Homo sapiens [2] came out at 105%.

The IC50 is the concentration needed to halve the response being measured. With `O=c1c2ccccc2nc(-c2ccc(OS(=O)(=O)O)cc2)n1CCCCCCCCCCn1c(-c2ccc(OS(=O)(=O)O)cc2)nc2ccccc2c1=O`, the Selectivity ratio in the test filed under Homo sapiens [9] is over 63; in the test filed under Homo sapiens [10], over 63; in the test filed under Homo sapiens [12], over 63; in the test listed under Homo sapiens [14] it was over 25; in [15], over 25; in test [16], over 63. The Selectivity ratio in the test listed under Homo sapiens [18] is over 63. For the same molecule, the inhibition result in test [1], in test [3], in test [5], in test [6] and in test [8] was “inactive” each time. For the same molecule, the inhibition result (in test [11]; in the test filed under Bos taurus [17]) was “Active” throughout. For the same molecule, the inhibition against Coagulation factor XI [13] came to 95%. Moreover, at Coagulation factor XI [19], the IC50 came out at 16.6 µM.

`O=c1c2ccccc2nc(-c2ccc(OS(=O)(=O)O)cc2)n1CCCCCCCCCCCn1c(-c2ccc(OS(=O)(=O)O)cc2)nc2ccccc2c1=O`: the Selectivity ratio is over 63 in the test filed under Homo sapiens [9]; over 63 in the test listed under Homo sapiens [10]; over 63 in the test filed under Homo sapiens [12]; over 25 in the test listed under Homo sapiens [14]; over 25 in [15]; over 63 in [16]. Besides, the Selectivity ratio in the test filed under Homo sapiens [18] is over 63. The inhibition result in test [1], in [3], in test [5], in [6] and in test [8] was “inactive” throughout. Also, the inhibition entry (in test [11]; in the test listed under Bos taurus [17]) was “Active” in each case. Also, the inhibition at Coagulation factor XI [13] was 96%. Besides, at Coagulation factor XI [19], the IC50 turned out to be 14.5 µM.

Broadly, the Kd is a measure of binding affinity in units of concentration. For `O=c1[nH]c(-c2ccc(OS(=O)(=O)O)cc2)nc2ccccc12`, the outcome at Coagulation factor XI [20] was Active. The Kd on Coagulation factor XI [21] came to 365 µM. The Activity on Coagulation factor XI [22] was -34%. Also, at Coagulation factor XI [19], the IC50 turned out to be 375 µM.

Consider `O=c1c2ccccc2nc(-c2cccc(OS(=O)(=O)O)c2)n1CCOCCn1c(-c2cccc(OS(=O)(=O)O)c2)nc2ccccc2c1=O`, for which the Selectivity ratio (in the test filed under Homo sapiens [9]; in the test filed under Homo sapiens [10]; in the test listed under Homo sapiens [12]; in the test filed under Homo sapiens [14]; in test [15]; in test [16]) was over 63 each time. The Selectivity ratio in the test filed under Homo sapiens [18] is over 63. Also, the inhibition entry (in test [1]; in [3]; in test [4]; in [5]; in test [6]; in the test listed under Bos taurus [7]) was “inactive” in each case. Further, the inhibition entry in test [8] is “inactive”. Also, the inhibition against Coagulation factor XI [13] is 94%. Also, on Coagulation factor XI [19], the IC50 turned out to be 401 µM.

`O=c1c2ccccc2nc(-c2cccc(OS(=O)(=O)O)c2)n1Cc1ccc(Cn2c(-c3cccc(OS(=O)(=O)O)c3)nc3ccccc3c2=O)cc1`: the Selectivity ratio (in the test listed under Homo sapiens [9]; in the test filed under Homo sapiens [10]; in the test listed under Homo sapiens [12]; in the test filed under Homo sapiens [14]; in test [15]; in test [16]) was over 63 in each case. The Selectivity ratio in the test listed under Homo sapiens [18] was over 63. For the same molecule, the inhibition entry (in [1]; in test [3]; in [4]; in test [5]; in test [6]; in the test filed under Bos taurus [7]) was “inactive” in each case. Moreover, in test [8], the inhibition result is “inactive”. Further, the inhibition on Coagulation factor XI [13] was found to be 100%. In addition, on Coagulation factor XI [19], 248 µM corresponded to half-maximal inhibition (IC50).

Consider `O=c1c2ccccc2nc(-c2cccc(OS(=O)(=O)O)c2)n1Cc1ccccc1Cn1c(-c2cccc(OS(=O)(=O)O)c2)nc2ccccc2c1=O`, for which the Selectivity ratio (in the test filed under Homo sapiens [9]; in the test listed under Homo sapiens [10]; in the test filed under Homo sapiens [12]; in the test filed under Homo sapiens [14]; in [15]; in [16]) was over 63 each time. For the same molecule, the Selectivity ratio in the test listed under Homo sapiens [18] is over 63. Further, the inhibition entry (in test [1]; in test [3]; in test [4]; in test [5]; in [6]; in the test listed under Bos taurus [7]) was “inactive” throughout. The inhibition entry in test [8] is “inactive”. The inhibition on Coagulation factor XI [13] amounted to 93%. Further, at Coagulation factor XI [19], half-maximal inhibition (IC50) required 94 µM.

Take `O=c1c2ccccc2nc(-c2ccc(OS(=O)(=O)O)cc2)n1CCCCCCCCCCCn1cc(Cn2c(-c3ccc(OS(=O)(=O)O)cc3)nc3ccccc3c2=O)nn1`: the Selectivity ratio (in the test filed under Homo sapiens [9]; in the test filed under Homo sapiens [10]; in the test listed under Homo sapiens [12]; in the test listed under Homo sapiens [14]; in test [15]; in test [16]) was over 63 in each case. Also, the Selectivity ratio in the test filed under Homo sapiens [18] is over 63. Also, the inhibition result (in test [1]; in [3]; in test [4]; in test [5]; in test [6]; in the test listed under Bos taurus [7]) was “inactive” in each case. Further, the inhibition result in test [8] was “inactive”. In addition, the inhibition at Coagulation factor XI [13] came out at 98%. Moreover, at Coagulation factor XI [19], the midpoint of inhibition, the IC50, lay at 30 µM.

Turning to `O=c1c2ccccc2nc(-c2cccc(OS(=O)(=O)O)c2)n1C/C=C/Cn1c(-c2cccc(OS(=O)(=O)O)c2)nc2ccccc2c1=O`, the Selectivity ratio (in the test listed under Homo sapiens [9]; in the test filed under Homo sapiens [10]; in the test filed under Homo sapiens [12]; in the test filed under Homo sapiens [14]; in test [15]; in test [16]) was over 63 in each case. In the test filed under Homo sapiens [18], the Selectivity ratio was over 63. Besides, the inhibition result (in test [1]; in test [3]; in test [4]; in test [5]; in test [6]; in the test listed under Bos taurus [7]) was “inactive” each time. In addition, the inhibition entry in [8] is “inactive”. Also, the inhibition against Coagulation factor XI [13] worked out at 96%. The molecule also showed an IC50 against Coagulation factor XI [19] of 415 µM.
